Test [1] relates to Mus musculus. Put plainly: Evaluation of ILS percentage of mice upon intraperitoneal injection of VBL / oral administration on days 1-4 and 6-8 at a concentration of 20 mg/kg. The class given is functional. Put shortly: (§1)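 Female CD2F1 mice, 5 per group, were inoculated i.p. with 1.0 × 10^6 P388/ADR cells on day 0. VBL was given by i.p. injection and/or the test agent orally on days 1-4 and 6-8. Read-out was survival days (average ± SD) and ILS (%) against the untreated group, with P < 0.05 by Student's t-test or a two-sample test with Welch's correction.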

The test system of test [2] is Mus musculus. Nature of the test: Evaluation of ILS percentage of mice upon intraperitoneal injection of VBL / oral administration on days 1-4 and 6-8 at a concentration of 40 mg/kg. The class given is functional. A digest of the protocol:
as §1

Test [3] concerns Mus musculus. Nature of the test: Evaluation of ILS percentage of mice upon intraperitoneal injection of VBL and/or oral administration on days 1-4 and 6-8 at a concentration of 10 mg/kg. The class given is functional. A digest of the protocol: as §1
For test [4], the system named is Mus musculus. Put plainly: Evaluation of Survival of mice intraperitoneal injection of VBL and/or oral administration on days 1-4 and 6-8 at a concentration of 40 mg/kg in mice. The class given is functional. Put shortly:
as §1

In test [5] the test system is Mus musculus. Nature of the test: Evaluation of Survival of mice upon intraperitoneal injection of VBL and/or oral administration on days 1-4 and 6-8 at a concentration of 10 mg/kg. The class given is functional. A digest of the protocol: as §1
The test system of test [6] is Mus musculus. Nature of the test: Evaluation of Survival of mice upon intraperitoneal injection of VBL and/or oral administration on days 1-4 and 6-8 at a concentration of 20 mg/kg. The class given is functional. Put shortly: as §1
Test [7] has as its system P388/ADR. Put plainly: Relative increase in inhibitory activity against multidrug resistant P388 cells (P388/ADR) cells at a concentration of 1.0 uM in presence of vinblastine. The class given is functional, Mus musculus. A digest of the protocol:
(§2)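 Same 48 h MTT growth assay in P388/S or P388/ADR cells at 10^5 cells/mL. Vinblastine IC50 is found alone and with modulator at 1.0, 2.5 or 5.0 μM. The value is the relative increase in vinblastine growth-inhibitory effect, taken as the fold change in IC50 from the combined treatment.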

The test system of test [8] is P388/ADR. Put plainly: Relative increase in inhibitory activity against multidrug resistant P388 cells (P388/ADR) cells at a concentration of 2.5 uM in presence of vinblastine. The class given is functional, Mus musculus. Put shortly: as §2
Test [9] concerns P388/ADR. Put plainly: Relative increase in inhibitory activity against multidrug resistant P388 cells (P388/ADR) cells at a concentration of 5.0 uM in presence of vinblastine. The class given is functional, Mus musculus. Put shortly:
as §2

In test [10] the test system is P388/S. Nature of the test: In vitro evaluation for the inhibitory activity against drug sensitive P388 cells (P388/S) cells at a concentration of 5.0 uM. The class given is functional, cell-based. The conditions noted are these: Mus musculus. Put shortly:
(§3)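 P388/S and P388/ADR murine leukemia cells are maintained by weekly intraperitoneal passage in female CDF1 mice. For the assay they are seeded at 10^5 cells/mL in RPMI-1640 with 10% FCS, 20 μM β-mercaptoethanol and 100 μg/mL kanamycin. Vinblastine is given with or without modulator (0–5.0 μM; DMSO final 0.25%) for 48 h. Growth is read by MTT and vinblastine IC50 is reported.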

Test [11] deals with P388/S. Nature of the test: Inhibitory activity against drug sensitive P388 cells (P388/S) cells in presence of adriamycin. The class given is functional, cell-based. Conditions: Mus musculus. Put shortly: (§4)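 P388/S or P388/ADR cells at 10^5 cells/mL in RPMI-1640/10% FCS medium. They receive graded adriamycin, mitomycin C or cisplatin, alone or together with 2.5 μM modulator, for 48 h (DMSO final 0.25%). Growth is read by MTT and the antitumor-drug IC50 is reported.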

Test [12] concerns P388/S. Nature of the test: Inhibitory activity against drug sensitive P388 cells (P388/S) cells in presence of cisplatin. The conditions noted are these: Mus musculus. The class given is functional, cell-based. Put shortly: as §4
Test [13] deals with P388/S. Nature of the test: Inhibitory activity against drug sensitive P388 cells (P388/S) cells in presence of mitomycin C. The class given is functional, cell-based. Conditions: Mus musculus. Put shortly: as §4
Test [14] has as its system P388/S. Nature of the test: Relative increase in inhibitory activity against drug sensitive P388 cells (P388/S) cells at a concentration of 1.0 uM in presence of vinblastine. The class given is functional, Mus musculus. Put shortly: as §2
Test [15] deals with P388/S. Nature of the test: Relative increase in inhibitory activity against drug sensitive P388 cells (P388/S) cells at a concentration of 2.5 uM in presence of vinblastine. The class given is functional, Mus musculus. A digest of the protocol: as §2
The test system of test [16] is P388/S. Put plainly: In vitro evaluation for the inhibitory activity against drug sensitive P388 cells (P388/S) cells at a concentration of 0 uM. The conditions noted are these: Mus musculus. The class given is functional, cell-based. Put shortly:
as §3

In test [17] the test system is P388/S. Nature of the test: In vitro evaluation for the inhibitory activity against drug sensitive P388 cells (P388/S) cells at a concentration of 1.0 uM. The class given is functional, cell-based. The conditions noted are these: Mus musculus. Put shortly:
as §3

The subject of test [18] is P388/S. Put plainly: In vitro evaluation for the inhibitory activity against drug sensitive P388 cells (P388/S) cells at a concentration of 2.5 uM. The class given is functional, cell-based. Conditions: Mus musculus. A digest of the protocol: as §3
Test [19] has as its system P388/S. Put plainly: Relative increase in inhibitory activity against drug sensitive P388 cells (P388/S) cells at a concentration of 5.0 uM in presence of vinblastine. The class given is functional, Mus musculus. Put shortly:
as §2

Test [20] has as its system P388/ADR. Nature of the test: In vitro for the inhibitory activity against multidrug resistant P388 cells (P388/ADR) cells at a concentration of 0 uM. The conditions noted are these: Mus musculus. The class given is functional, cell-based. A digest of the protocol:
as §3

For test [21], the system named is P388/ADR. Put plainly: In vitro for the inhibitory activity against multidrug resistant P388 cells (P388/ADR) cells at a concentration of 1.0 uM. The conditions noted are these: Mus musculus. The class given is functional, cell-based. A digest of the protocol: as §3
For test [22], the system named is P388/ADR. Nature of the test: In vitro for the inhibitory activity against multidrug resistant P388 cells (P388/ADR) cells at a concentration of 2.5 uM. The class given is functional, cell-based. Conditions: Mus musculus. A digest of the protocol: as §3
Test [23] concerns P388/ADR. Put plainly: In vitro for the inhibitory activity against multidrug resistant P388 cells (P388/ADR) cells at a concentration of 5 uM. The conditions noted are these: Mus musculus. The class given is functional, cell-based. Put shortly:
as §3

Test [24] relates to P388/ADR. Put plainly: Inhibitory activity against multidrug resistant P388 cells (P388/ADR) cells at a concentration of 2.5 uM in presence of cisplatin. The conditions noted are these: Mus musculus.
Test [25] concerns P388/ADR. Nature of the test: Inhibitory activity against multidrug resistant P388 cells (P388/ADR) cells at a concentration of 2.5 uM in presence of adriamycin. Conditions: Mus musculus.
The test system of test [26] is P388/ADR. Nature of the test: Inhibitory activity against multidrug resistant P388 cells (P388/ADR) cells at a concentration of 2.5 uM in presence of mitomycin C. The conditions noted are these: Mus musculus.
Test [27] has as its system P388/S. Nature of the test: Evaluation of inhibitory activity against drug sensitive P388 cells (P388/S) cells. The class given is functional, cell-based, Mus musculus. Put shortly:
as §3

The test system of test [28] is P388/ADR. Nature of the test: Evaluation of inhibitory activity against multidrug resistant P388 cells (P388/ADR) cells. The class given is functional, cell-based, Mus musculus. Conditions: p388/adr. Put shortly: as §3
Test [29] relates to P388/S. Put plainly: Evaluation of inhibitory activity and cisplatin against drug sensitive P388 cells (P388/S) cells. Conditions: p388/s. The class given is functional, cell-based, Mus musculus. A digest of the protocol: as §4
Test [30] deals with P388/ADR. Nature of the test: Evaluation of inhibitory activity and cisplatin against multidrug resistant P388 cells (P388/ADR) cells. The class given is functional, cell-based, Mus musculus. A digest of the protocol:
as §4

By ILS is commonly meant the gain in survival time of treated over control animals, in per cent. A low value points to little gain in survival. A word on the IC50: it is the point on the concentration scale where inhibition reaches its midpoint. `CC[C@]1(O)C[C@H]2CN(CCc3c([nH]c4ccccc34)[C@@](C(=O)OC)(c3cc4c(cc3OC)N(C)[C@H]3[C@@](O)(C(=O)OC)[C@H](OC(C)=O)[C@]5(CC)C=CCN6CC[C@]43[C@@H]65)C2)C1.CSC1=NC(=O)N(Cc2ccc(Cl)cc2)CCN1Cc1ccc(Cl)cc1` displayed an increase in lifespan (ILS) at 20 mg/kg with Mus musculus [1] of 37.5%. In the test with Mus musculus [2], the ILS at 40 mg/kg was 45.8%. The same compound displayed an ILS at 10 mg/kg in the test with Mus musculus [3] of 20.8%. The Survival days in the test with Mus musculus [4] is recorded as 14; with Mus musculus [5] it was 11.6; in the test with Mus musculus [6], 13.2. Also, the Relative activity with P388/ADR [7] was determined as 3.2; in the test with P388/ADR [8], 11; with P388/ADR [9] it was 23; in the test with P388/S [14], 1.9; in the test on P388/S [15], 2.4; with P388/S [19], 4.3. For the same compound, the 50% inhibitory concentration (IC50) was found to be 0.4 nM in the test with P388/S [10]; 13 nM with P388/S [11]; 72 nM with P388/S [12]; 44 nM with P388/S [13]; 1.7 nM with P388/S [16]; 0.9 nM in the test with P388/S [17]. Also, the half-inhibitory concentration (IC50) in the test on P388/S [18] came out at 0.7 nM; in the test on P388/ADR [20], 70 nM; in the test on P388/ADR [21] it was 23 nM; with P388/ADR [22] it was 6.2 nM; with P388/ADR [23] it was 2.2 nM; in the test on P388/ADR [24], 51 nM. In addition, the IC50 in the test on P388/ADR [25] stood at 90 nM; with P388/ADR [26] it was 264 nM.
Take CISPLATIN: the IC50 was 48 nM in the test with P388/S [27] and 61 nM with P388/ADR [28].
On to “1,5-Bis-(4-chloro-benzyl)-4-methylsulfanyl-1,5,6,7-tetrahydro-[1,3,5]triazepin-2-one; compound with cisplatin”, for which the IC50 in the test with P388/S [29] was determined as 72 nM; in the test on P388/ADR [30], 51 nM.

The values are drawn from ChEMBL document CHEMBL1128222, “Novel inhibitors for multidrug resistance: 1,3,5-triazacycloheptanes” (J Med Chem, 1995).
